The values that follow come from ChEMBL document CHEMBL2424598, “Identification and optimization of pteridinone Toll-like receptor 7 (TLR7) agonists for the oral treatment of viral hepatitis” (J Med Chem, 2013).

SMILES strings stand for the structures. The source made the active and inactive calls. The calls are words filed in the database; no cut-off is given here.

The test system of data set [1] is Cynomolgus monkey. The experiment in a line: Agonist activity at […] in cynomolgus monkey assessed as increase of serum IFNalpha level at 0.1 mg/kg, po after 1 to 24 hrs by ELISA. Format: functional, Macaca fascicularis. The method, boiled down:
(§1)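 Healthy male cynomolgus monkeys, n = 3 per group, dosed either by 30 min iv infusion or orally. Serum was sampled predose and at 1, 2, 4, 8, 12 and 24 h postdose. IFN-α was measured by species-specific ELISA (limit of detection 130 pg/mL) and reported as mean peak serum level ± SD.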

Data set [2] in a line: Half life in human liver microsomes. The format is ADME, Microsome.
A short description of data set [3]: Half life in rat liver microsomes. The format is ADME, Microsome.
Data set [4] in a line: Cmax in cynomolgus monkey at 1 mg/kg, po. The format is ADME, organism-based, Macaca fascicularis. Also noted: dose 1 mg/kg, route oral. The following applies: in vivo. The method, boiled down:
(§2)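 Male cynomolgus monkeys, n = 3 per group, received a 30 min iv infusion or an oral dose. Compound was measured in serum (limit of quantitation 0.04 ng/mL), and Cmax is reported as the group mean.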

A short description of data set [5]: Cmax in cynomolgus monkey at 0.1 mg/kg, po. Format: ADME, organism-based, Macaca fascicularis. Also on record: dose 0.1 mg/kg, route oral. The following applies: in vivo. Put shortly: as §2
A short description of data set [6]: Volume of distribution at steady state in cynomolgus monkey at 0.1 mg/kg, iv and 0.3 mg/kg, po. The following applies: in vivo, read-out: Vdss. Format: ADME, organism-based, Macaca fascicularis. The method, boiled down:
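Healthy male cynomolgus monkeys, n = 3, received a 30 min iv infusion at 0.1 mg/kg or an oral dose at 0.3 mg/kg. The oral formulation was water at pH 3.1 (HCl). Plasma PK parameters (CL, Vss, F) are reported as mean ± SD.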

In data set [7] the test system is Cynomolgus monkey. The experiment in a line: Agonist activity at […] in cynomolgus monkey assessed as increase of serum IFNalpha level at 1 mg/kg, po after 1 to 24 hrs by ELISA. Format: functional, Macaca fascicularis. The method, boiled down:
as §1

In the next data set the target is T1, Toll-like receptor 8 (Homo sapiens, UniProt Q9NR97).
T1 sequence (Q9NR97 whole entry): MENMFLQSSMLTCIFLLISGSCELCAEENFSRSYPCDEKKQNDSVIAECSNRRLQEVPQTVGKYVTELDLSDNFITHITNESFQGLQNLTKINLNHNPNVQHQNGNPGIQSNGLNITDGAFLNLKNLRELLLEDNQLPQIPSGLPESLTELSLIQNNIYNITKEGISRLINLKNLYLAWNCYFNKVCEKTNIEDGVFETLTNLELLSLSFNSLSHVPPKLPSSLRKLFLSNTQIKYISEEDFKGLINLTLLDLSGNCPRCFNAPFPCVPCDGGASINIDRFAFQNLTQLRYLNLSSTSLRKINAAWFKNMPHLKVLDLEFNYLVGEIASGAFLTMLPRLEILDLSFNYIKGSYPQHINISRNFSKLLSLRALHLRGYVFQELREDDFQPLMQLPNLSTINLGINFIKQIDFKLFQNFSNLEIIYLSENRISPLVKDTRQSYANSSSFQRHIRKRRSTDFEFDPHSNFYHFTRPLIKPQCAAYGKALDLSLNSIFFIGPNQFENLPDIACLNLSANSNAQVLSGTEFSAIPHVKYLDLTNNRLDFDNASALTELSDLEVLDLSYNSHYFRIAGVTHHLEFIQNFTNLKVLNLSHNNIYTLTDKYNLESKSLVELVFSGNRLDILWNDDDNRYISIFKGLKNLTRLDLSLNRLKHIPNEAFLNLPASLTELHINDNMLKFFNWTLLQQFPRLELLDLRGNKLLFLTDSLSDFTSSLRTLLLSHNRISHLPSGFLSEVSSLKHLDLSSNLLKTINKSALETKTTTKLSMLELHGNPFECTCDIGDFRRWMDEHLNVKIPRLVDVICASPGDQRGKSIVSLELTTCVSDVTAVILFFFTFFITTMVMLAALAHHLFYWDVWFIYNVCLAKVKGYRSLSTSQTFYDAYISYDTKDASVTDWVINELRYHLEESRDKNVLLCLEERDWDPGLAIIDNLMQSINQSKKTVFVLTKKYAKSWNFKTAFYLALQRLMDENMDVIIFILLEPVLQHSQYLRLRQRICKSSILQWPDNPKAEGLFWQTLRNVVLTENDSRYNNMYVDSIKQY
The experiment in a line: Agonist activity at human TLR8 expressed in HEK293 cells by reporter based assay. Format: cell-based. The method, boiled down: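 HEK293 reporter cell lines, each expressing a single human TLR, with compound titrated up to 100 μM. EC50 taken for TLR7 and TLR8 activation.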

The subject of data set [8] is Cynomolgus monkey. The experiment in a line: Agonist activity at […] in cynomolgus monkey assessed as increase of serum IFNalpha level at 2 mg/kg, po after 1 to 24 hrs by ELISA. The format is functional, Macaca fascicularis. The method, boiled down: as §1
Data set [9] concerns Cynomolgus monkey. The experiment in a line: Agonist activity at […] in cynomolgus monkey assessed as increase of serum TNFalpha level at 0.3 to 1 mg/kg after 1 to 24 hrs by ELISA. The following applies: Macaca fascicularis.
Data set [10] is described as follows: Cmax in cynomolgus monkey at 0.3 mg/kg, po. Format: ADME, organism-based, Macaca fascicularis. Also on record: dose 0.3 mg/kg, route oral. The following applies: in vivo. Put shortly:
as §2

Data set [11] is described as follows: Half life in monkey liver microsomes. Format: ADME, Macaca mulatta, Microsome. The following applies: rhesus monkey.
The nature of data set [12]: Cmax in cynomolgus monkey at 0.1 mg/kg, iv. Also on record: dose 0.1 mg/kg, route intravenous. The following applies: in vivo. Format: ADME, organism-based, Macaca fascicularis. Put shortly: as §2
Data set [13] is described as follows: Cmax in cynomolgus monkey at 2 mg/kg, po. Also on record: dose 2 mg/kg, route oral. Format: ADME, organism-based, Macaca fascicularis. The following applies: in vivo. Put shortly:
as §2

In data set [14] the test system is Cynomolgus monkey. The experiment in a line: Agonist activity at […] in cynomolgus monkey assessed as increase of serum IFNalpha level at 0.3 mg/kg, po after 1 to 24 hrs by ELISA. The format is functional, Macaca fascicularis. The method, boiled down: as §1

For the molecule `CCCCOc1nc(N)c2c(n1)N(Cc1cccc(CN3CCCC3)c1)CC(=O)N2` [VESATOLIMOD], the Activity in the data set with Cynomolgus monkey [1] stood at 140 pg/mL; in the data set with Cynomolgus monkey [7], 22367 pg/mL; with Cynomolgus monkey [8] it was 119000 pg/mL; with Cynomolgus monkey [14], 763 pg/mL. For the same molecule, the half-life in [2] amounted to 30.5 min; in data set [3], 5.4 min; in data set [11], 5.9 min. Further, the Cmax was 20.7 ng/mL in [4]; 1.6 ng/mL in [5]; 4.6 ng/mL in data set [10]; 128 ng/mL in [12]; 66.4 ng/mL in [13]. In addition, the Vd in data set [6] was found to be 4.1 L/kg. At Toll-like receptor 8, this molecule came in with an EC50 of 9 µM. For the same molecule, the outcome in the data set on Cynomolgus monkey [9] was inactive.
